In ChEMBL document CHEMBL1134769, “Potent and selective nonpeptide inhibitors of caspases 3 and 7” (J Med Chem, 2001):

Tests used:
[1] = biological target: T1, Caspase-6 (Homo sapiens, UniProt P55212); experiment: Inhibitory activity against Caspase-6; details: read-out: Ki app
T1 sequence (P55212 whole entry): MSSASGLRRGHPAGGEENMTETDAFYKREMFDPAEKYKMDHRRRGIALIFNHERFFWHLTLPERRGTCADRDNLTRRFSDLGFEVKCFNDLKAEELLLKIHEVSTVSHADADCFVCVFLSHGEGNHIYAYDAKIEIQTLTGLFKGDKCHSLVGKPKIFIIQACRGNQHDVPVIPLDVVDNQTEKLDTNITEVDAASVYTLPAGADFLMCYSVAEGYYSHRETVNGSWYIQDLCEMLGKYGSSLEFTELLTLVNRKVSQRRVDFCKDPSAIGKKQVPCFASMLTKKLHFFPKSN
Outline: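 Recombinant full-length human caspase 6 (~10 units/assay) in 50 mM Tris-HCl pH 7.4 with 0.1% CHAPS, 1.5 mM MgCl2, 1 mM EDTA and 5 mM β-mercaptoethanol. Substrate 10 μM Ac-DEVD-AMC. AMC monitored at 360/460 nm, 30 °C, final DMSO 5%. Single-dose screen (typically 5–50 μM), then IC50 determination.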

[2] = biological target: T2, Caspase-1 (Homo sapiens, UniProt P29466); experiment: Inhibitory activity against caspase-1; details: read-out: Ki app
T2 sequence (P29466 whole entry): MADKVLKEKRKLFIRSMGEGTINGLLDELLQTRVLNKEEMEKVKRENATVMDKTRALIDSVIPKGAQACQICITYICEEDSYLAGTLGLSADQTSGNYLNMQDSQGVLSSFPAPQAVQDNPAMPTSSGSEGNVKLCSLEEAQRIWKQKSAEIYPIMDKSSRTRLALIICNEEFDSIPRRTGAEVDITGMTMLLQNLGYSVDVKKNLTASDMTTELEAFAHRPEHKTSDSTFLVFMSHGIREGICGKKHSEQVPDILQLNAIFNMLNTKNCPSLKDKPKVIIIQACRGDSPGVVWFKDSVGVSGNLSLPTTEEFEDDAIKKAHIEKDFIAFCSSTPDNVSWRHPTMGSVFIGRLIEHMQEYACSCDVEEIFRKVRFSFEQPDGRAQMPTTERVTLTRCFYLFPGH
Outline: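 Recombinant full-length human caspase 1, ~10 units/assay, in 25 mM K+HEPES pH 7.5 with 10% sucrose, 0.1% CHAPS and 5 mM β-mercaptoethanol. Substrate 10 μM Ac-YVAD-AMC. AMC read at 360/460 nm, 30 °C, with 5% final DMSO. Single-dose screen (typically 5–50 μM), followed by IC50 curves for active compounds.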

[3] = biological target: Caspase-8 (Homo sapiens, UniProt Q14790); experiment: Inhibitory activity against Caspase-8; details: read-out: Ki app
Outline: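 Recombinant full-length human caspase 8, ~10 units/assay, in Na+MOPS pH 7.5 with 10% glycerol, 0.25 mM EDTA and 5 mM β-mercaptoethanol. Substrate 10 μM Ac-IETD-AMC. Fluorescence at 360/460 nm, 30 °C, 5% final DMSO. Compounds screened at a single dose (typically 5–50 μM), then full IC50 curves for actives.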

[4] = biological target: T3, Caspase-9 (Homo sapiens, UniProt P55211); experiment: Inhibitory activity against Caspase-9; details: read-out: Ki app
T3 sequence (P55211 whole entry): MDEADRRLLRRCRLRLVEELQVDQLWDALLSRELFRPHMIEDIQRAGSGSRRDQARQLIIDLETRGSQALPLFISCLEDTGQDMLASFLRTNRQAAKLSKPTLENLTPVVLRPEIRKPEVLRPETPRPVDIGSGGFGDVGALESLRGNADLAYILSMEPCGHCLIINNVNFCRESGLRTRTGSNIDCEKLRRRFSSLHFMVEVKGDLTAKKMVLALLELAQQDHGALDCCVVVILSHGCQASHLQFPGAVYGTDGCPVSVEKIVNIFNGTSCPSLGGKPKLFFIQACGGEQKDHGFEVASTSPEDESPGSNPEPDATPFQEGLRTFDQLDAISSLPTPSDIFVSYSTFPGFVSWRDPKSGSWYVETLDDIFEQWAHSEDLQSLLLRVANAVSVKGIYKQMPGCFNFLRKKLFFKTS

[5] = biological target: T4, Caspase-3 (Homo sapiens, UniProt P42574); experiment: Inhibitory activity against caspase-3; details: read-out: Ki app
T4 sequence (P42574 whole entry): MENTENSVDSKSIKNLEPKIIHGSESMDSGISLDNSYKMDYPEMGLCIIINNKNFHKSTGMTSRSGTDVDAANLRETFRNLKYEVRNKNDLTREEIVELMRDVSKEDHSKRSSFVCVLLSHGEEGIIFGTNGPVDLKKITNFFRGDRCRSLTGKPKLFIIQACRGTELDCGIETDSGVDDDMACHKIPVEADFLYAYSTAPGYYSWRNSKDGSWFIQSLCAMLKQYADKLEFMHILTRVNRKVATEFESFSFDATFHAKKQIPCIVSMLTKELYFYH
Outline: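 Recombinant full-length human caspase 3 or 7, ~10 units/assay (1 unit = 1 pmol AMC/min). Substrate 10 μM Ac-DEVD-AMC. AMC fluorescence at 360/460 nm, 30 °C, with 5% final DMSO. Single-dose screen (typically 5–50 μM), then IC50 curves; repeated IC50s had CVs typically <30%.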

[6] = biological target: T5, Caspase-2 (Homo sapiens, UniProt P42575); experiment: Inhibitory activity against caspase-2; details: read-out: Ki app
T5 sequence (P42575 whole entry): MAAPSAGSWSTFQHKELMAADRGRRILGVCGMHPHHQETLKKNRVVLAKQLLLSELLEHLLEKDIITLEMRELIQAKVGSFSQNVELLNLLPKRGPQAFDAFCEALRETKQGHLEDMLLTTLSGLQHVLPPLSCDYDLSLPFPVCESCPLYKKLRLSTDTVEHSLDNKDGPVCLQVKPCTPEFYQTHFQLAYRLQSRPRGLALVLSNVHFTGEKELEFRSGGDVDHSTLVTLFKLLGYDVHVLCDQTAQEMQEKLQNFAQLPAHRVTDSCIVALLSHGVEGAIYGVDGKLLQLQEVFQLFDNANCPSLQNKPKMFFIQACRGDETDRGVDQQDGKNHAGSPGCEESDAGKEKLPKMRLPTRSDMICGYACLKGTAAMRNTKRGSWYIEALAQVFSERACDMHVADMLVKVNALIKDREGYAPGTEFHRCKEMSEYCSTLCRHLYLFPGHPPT
Outline: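 Recombinant full-length human caspase 2 (~10 units/assay) in 50 mM sodium acetate pH 6.2 with 10% glycerol, 0.25 mM EDTA and 5 mM β-mercaptoethanol. Substrate 25 μM Ac-VDVAD-AMC. Fluorescence at 360/460 nm, 30 °C, final DMSO 5%. Compounds screened at a single dose (typically 5–50 μM), then full IC50 curves where activity was seen.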

[7] = test system: C20/A4; experiment: In vitro inhibition of Chondrocyte cell line C20/A4 apoptosis at 25 uM of compound; type: functional, Homo sapiens
Outline: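 Immortalized human chondrocyte line C20/A4 seeded at 20 000 cells/well overnight, then exposed 24 h to 4 μg/mL camptothecin with or without compound. Floating and adherent cells combined and lysed 30 min at 4 °C, then clarified at 14000g. Mono- and oligonucleosome DNA fragments measured by cell death ELISA; result expressed as % inhibition of apoptosis.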

Sequence of Caspase-8 (Q14790 217-374 limits assumed): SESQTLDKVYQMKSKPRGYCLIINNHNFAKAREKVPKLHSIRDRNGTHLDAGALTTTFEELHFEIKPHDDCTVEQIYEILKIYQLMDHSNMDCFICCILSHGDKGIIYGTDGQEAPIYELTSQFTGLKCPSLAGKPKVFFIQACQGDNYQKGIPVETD
Sequence of Caspase-8 (Q14790 385-479 limits assumed): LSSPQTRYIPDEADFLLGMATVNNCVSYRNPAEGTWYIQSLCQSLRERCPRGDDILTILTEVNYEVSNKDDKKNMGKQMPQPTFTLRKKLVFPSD

| SMILES | Ki [1] [µM] | Ki [2] [µM] | Ki [3] [µM] | Ki [4] [µM] | Ki [5] [µM] | Ki [6] [µM] | Inhibition [7] [%] |
| --- | --- | --- | --- | --- | --- | --- | --- |
| O=C1C(=O)N(Cc2ccccc2)c2ccc(S(=O)(=O)N3CCC[C@H]3COc3ccccc3)cc21 | > 5 | > 5 | > 5 | 0.12 | 0.0012 | 4 | 84 |
| O=C1Nc2ccc(S(=O)(=O)N3CCC[C@H]3COc3ccccc3)cc2C1=O | 29 | 17 | 49 | 1.2 | 0.015 | 4.9 | 83 |
| COC[C@@H]1CCCN1S(=O)(=O)c1ccc2c(c1)C(=O)C(=O)N2 | > 25 | > 25 | > 25 | 1.1 | 0.06 | > 25 |  |

The remaining molecules from weak to strong by Ki [1], led by results:

| Ki [1] [µM] | Ki [2] [µM] | Ki [3] [µM] | Ki [4] [µM] | Ki [5] [µM] | Ki [6] [µM] | SMILES | Inhibition [7] [%] |
| --- | --- | --- | --- | --- | --- | --- | --- |
| 57 | > 50 | > 50 | > 50 | 12 | 11 | CN(CC1CCCN1S(=O)(=O)c1ccc2c(c1)C(=O)C(=O)N2)c1ccccc1 (stereo not drawn) |  |
| 7.5 | 21 | 80 | 0.85 | 0.019 | 6.5 | O=C1Nc2ccc(S(=O)(=O)N3CCC[C@H]3CNc3ccccc3)cc2C1=O | 96 |
